Values after ≈ are worked out from the molar mass of the structure shown.
Assays:
P388 = assay: Cytotoxicity against mouse P388 cells after 3 days by MTT assay; type: functional, cell-based; conditions: P388, 72 h
How it was run: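 Mouse lymphocytic leukemia cells grown in Fisher's medium with 10% heat-inactivated FCS at 37 °C, 5% CO2. Seeded at 1500 cells/well in 200 µL cultures, then given compounds in 0.5% DMSO at eight concentrations in triplicate for 3 days. MTT added, formazan dissolved in DMSO and read at 540 nm. IC50 is the concentration giving 50% absorbance reduction versus untreated cells. Assays repeated three times.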

HT-29 = assay: Cytotoxicity against human HT29 cells after 6 days by MTT assay; type: functional, cell-based; conditions: HT-29, 144 h
How it was run: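 Human colon carcinoma cells from ATCC kept in RPMI 1640 with 10% heat-inactivated FCS at 37 °C, 5% CO2. Plated at 1000 cells/well and exposed 6 days to eight concentrations spanning a 128-fold range, in triplicate, in 0.5% DMSO. Then 1 mg/mL MTT added for 5 h at 37 °C, formazan dissolved in DMSO, read at 540 nm. IC50 is 50% absorbance reduction versus untreated cells. Three repeats.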

| Structure (SMILES) | IC50 (P388) [mg/L] | IC50 (HT-29) [mg/L] |
| --- | --- | --- |
| CC(=O)O[C@@H]1[C@H]2C[C@H](OC(=O)c3ccccc3)[C@]3(COC(=O)CC(C)C)[C@@H](OC(C)=O)[C@@H](OC(=O)c4ccccc4)C[C@@H](C)[C@@]13OC2(C)C | 0.051 (≈ 0.0751 µM) | 0.082 (≈ 0.121 µM) |
| CC(=O)O[C@H]1CC[C@@H](C)[C@]23OC(C)(C)[C@H](C[C@H](OC(=O)c4ccccc4)[C@]12COC(=O)c1ccccc1)[C@H]3OC(C)=O | 0.043 (≈ 0.0743 µM) | 0.071 (≈ 0.123 µM) |
| CC(=O)O[C@@H]1[C@H]2C[C@H](OC(=O)c3ccccc3)[C@]3(COC(=O)c4ccccc4)[C@@H](OC(C)=O)[C@@H](OC(=O)c4ccccc4)C[C@@H](C)[C@@]13OC2(C)C [FOKIENAGAROFURAN A] | 0.032 (≈ 0.0458 µM) | 0.054 (≈ 0.0773 µM) |
| CC(=O)O[C@H]1[C@@H](OC(=O)c2ccccc2)C[C@@H](C)[C@]23OC(C)(C)[C@H](C[C@H](OC(=O)c4ccccc4)[C@]12COC(=O)c1ccccc1)[C@H]3OC(=O)c1ccccc1 [FOKIENAGAROFURAN D] | 0.036 (≈ 0.0473 µM) | 0.058 (≈ 0.0762 µM) |
| CO[C@H](C(=O)[C@@H](O)[C@@H](C)O)[C@@H]1Cc2cc3cc(O[C@H]4C[C@@H](O[C@@H]5C[C@@H](O)[C@H](O)[C@@H](C)O5)[C@H](O)[C@@H](C)O4)c(C)c(O)c3c(O)c2C(=O)[C@H]1O[C@H]1C[C@@H](O[C@@H]2C[C@@H](O)[C@@H](O[C@@H]3C[C@](C)(O)[C@H](O)[C@@H](C)O3)[C@@H](C)O2)[C@H](O)[C@@H](C)O1 [PLICAMYCIN] | 0.06 (≈ 0.0553 µM) | 0.08 (≈ 0.0737 µM) |

— ChEMBL document CHEMBL1157333, “Cytotoxic dihydroagarofuranoid sesquiterpenes from the stem of Microtropis fokienensis” (J Nat Prod, 2006)
